ChEMBL document CHEMBL2440054, “Largazole Arrests Cell Cycle at G1 Phase and Triggers Proteasomal Degradation of E2F1 in Lung Cancer Cells” (ACS Med Chem Lett, 2013)
The source made the active and inactive calls. The calls are words filed in the database; no cut-off is given here.

Assays:
A549 [1] = assay: Downregulation of p21 protein expression in human A549 cells at 0.1 uM after 4 hrs by Western blotting analysis in presence of protein synthesis inhibitor cycloheximide; assay type: functional, cell-based
[2] = target: T1, Retinoblastoma-associated protein (Homo sapiens) (UniProt P06400); assay: Dephosphorylation of Rb in human A549 cells assessed as increase in Rb-E2F1 interaction at 0.1 uM after 8 hrs by immunoprecipitation and Western blotting analysis; assay type: cell-based
T1 sequence (whole entry): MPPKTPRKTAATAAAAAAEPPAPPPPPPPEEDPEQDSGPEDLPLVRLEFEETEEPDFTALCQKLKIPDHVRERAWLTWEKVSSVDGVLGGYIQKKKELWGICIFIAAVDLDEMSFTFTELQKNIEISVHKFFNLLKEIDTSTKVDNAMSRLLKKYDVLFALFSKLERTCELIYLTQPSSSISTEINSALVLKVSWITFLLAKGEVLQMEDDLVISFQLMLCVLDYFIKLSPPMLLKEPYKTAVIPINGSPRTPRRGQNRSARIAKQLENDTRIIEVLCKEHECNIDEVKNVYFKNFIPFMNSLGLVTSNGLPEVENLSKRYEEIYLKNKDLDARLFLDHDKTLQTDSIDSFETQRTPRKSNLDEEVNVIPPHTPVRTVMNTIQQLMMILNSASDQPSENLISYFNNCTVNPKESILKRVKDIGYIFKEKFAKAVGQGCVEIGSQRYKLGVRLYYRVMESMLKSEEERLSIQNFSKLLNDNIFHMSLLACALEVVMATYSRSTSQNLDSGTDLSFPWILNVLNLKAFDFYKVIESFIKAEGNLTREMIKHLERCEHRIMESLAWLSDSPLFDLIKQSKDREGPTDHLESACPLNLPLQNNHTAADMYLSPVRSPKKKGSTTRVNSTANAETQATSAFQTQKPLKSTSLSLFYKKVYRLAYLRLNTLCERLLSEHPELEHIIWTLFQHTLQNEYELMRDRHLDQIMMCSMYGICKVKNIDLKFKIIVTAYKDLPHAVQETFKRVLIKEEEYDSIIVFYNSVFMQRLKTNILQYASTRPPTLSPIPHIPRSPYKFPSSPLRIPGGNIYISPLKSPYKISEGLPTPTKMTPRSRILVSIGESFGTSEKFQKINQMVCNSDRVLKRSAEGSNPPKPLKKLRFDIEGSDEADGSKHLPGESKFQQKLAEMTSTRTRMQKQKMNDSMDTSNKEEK
Procedure, shortened: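 A549 cells treated with 0.1 μM largazole for 8 h and lysed. Lysates immunoprecipitated, then Western blotted with the indicated antibodies.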

A549 [3] = assay: Effect on cyclin D1 protein expression in human A549 cells at 0.1 uM after 6 to 36 hrs by Western blotting analysis; assay type: functional, cell-based
Procedure, shortened: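 A549 cells exposed to 0.1 μM largazole over a time course, lysed, and Western blotted for cyclin D1, CDK2, CDK4, p21 and p27.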

A549 [4] = assay: Induction of apoptosis in human A549 cells assessed as downregulation of pro-caspase-9 protein expression at 0.1 uM after 48 hrs by Western blotting analysis; assay type: functional, cell-based
Procedure, shortened: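 A549 cells given largazole 0.1 μM for indicated times, lysed, and Western blotted for pro-/cleaved caspase-9, caspase-8, pro-/active caspase-3 and PARP.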

A549 [5] = assay: Induction of apoptosis in human A549 cells at 0.3 to 1 uM after 48 hrs by Annexin V and propidium iodide staining-based flow cytometric analysis relative to control; assay type: functional
Procedure, shortened: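 A549 cells treated for 48 h at 0.3 to 1 μM, stained with Annexin V/PI and analysed by flow cytometry for the apoptotic fraction.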

A549 [6] = assay: Cell cycle arrest in human A549 cells assessed as accumulation at G1 phase at 0.06 uM after 24 hrs by propidium iodide staining-based flow cytometric analysis (reference value: 48.3%); assay type: functional
NCI-H460 [7] = assay: Cytotoxicity against human NCI-H460 cells assessed as inhibition of colony formation pretreated for 24 hrs followed by seeding measured after 10 days by clonogenic assay; assay type: functional, cell-based
Procedure, shortened: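 Soft-agar clonogenic assay. Cells pretreated 24 h with largazole or DMSO, then seeded in 0.3% soft agar upper layer over 0.6% soft agar lower layer. Colonies counted by microscope after 10 days. Mean ± SD of three independent experiments.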

A549 [8] = assay: Growth inhibition of human A549 cells at 0.1 uM after 24 to 48 hrs by trypan blue exclusion assay; assay type: functional, cell-based
Procedure, shortened: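 Cells treated with largazole for indicated times. Viability evaluated by trypan blue exclusion.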

[9] = Cytotoxicity against human H466 cells after 48 hrs by CCK-8 assay; assay type: functional, cell-based; settings: H466, 48 h
Procedure, shortened: (§1)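 Cells treated with a range of largazole concentrations for 48 h. Proliferation read by CCK-8 assay; IC50 derived from the concentration series.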

[10] = Cytotoxicity against human L78 cells after 48 hrs by CCK-8 assay; assay type: functional, cell-based; settings: L78, 48 h; procedure, shortened: as §1
NCI-H460 [11] = assay: Cytotoxicity against human NCI-H460 cells after 48 hrs by CCK-8 assay; assay type: functional, cell-based; settings: NCI-H460, 48 h; procedure, shortened: as §1
[12] = target: Histone deacetylase 1 (Homo sapiens) (UniProt Q13547); settings: A549, 0.1 uM
[13] = target: Histone deacetylase 1 (Homo sapiens) (UniProt Q13547); settings: A549, 0.01 to 1 uM

Histone deacetylase 1 (Homo sapiens), sequence (Q13547 whole entry): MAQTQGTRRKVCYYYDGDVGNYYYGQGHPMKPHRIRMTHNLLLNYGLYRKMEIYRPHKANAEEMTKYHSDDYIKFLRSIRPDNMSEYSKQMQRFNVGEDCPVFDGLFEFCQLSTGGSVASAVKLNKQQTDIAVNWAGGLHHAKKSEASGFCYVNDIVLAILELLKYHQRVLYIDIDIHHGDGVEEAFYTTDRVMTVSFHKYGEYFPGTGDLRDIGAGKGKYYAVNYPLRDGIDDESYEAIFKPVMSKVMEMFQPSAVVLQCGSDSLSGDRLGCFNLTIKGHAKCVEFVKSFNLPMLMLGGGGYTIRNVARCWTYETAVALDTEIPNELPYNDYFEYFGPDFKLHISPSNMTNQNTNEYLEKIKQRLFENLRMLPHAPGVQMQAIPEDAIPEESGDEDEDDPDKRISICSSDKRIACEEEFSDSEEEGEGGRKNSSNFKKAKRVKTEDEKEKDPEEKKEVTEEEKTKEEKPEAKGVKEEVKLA

For CCCCCCCC(=O)SCC/C=C/[C@@H]1CC(=O)NCc2nc(cs2)C2=N[C@@](C)(CS2)C(=O)N[C@@H](C(C)C)C(=O)O1 [LARGAZOLE], the Activity (A549 [1]) was “Active”, the Activity [2] was “Active” and the Activity (A549 [3]) was “inactive”. The Activity (A549 [4]) was “Active”, the Activity (A549 [5]) was “<=70%” and the Activity (A549 [6]) was 90.4%. For the same compound, the inhibition (NCI-H460 [7]) was “Dose-dependent effect”, the “growth inhibition (GI)” value (A549 [8]) was “Active” and the IC50 [9] was 520 nM. The IC50 [10] was 570 nM, the IC50 (NCI-H460 [11]) was 120 nM and the inhibition [12] was “Active”. For the same compound, the inhibition [13] was “Active”.
